In PMC9186316 (Toxicological Sciences, 2019):
Read-outs that look alike come from different tables or passages of the source.

How the values were obtained:
[1] = Rapid equilibrium dialysis, fraction unbound in rat serum; type: in vitro ADME; details: for recovery: rat serum; for fraction unbound: serum
uterus weight response = test system: uterus weight response; parameters: species or system rat; details: predicted and in vivo BMDL50 to BMDU50, rats
In short: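 Generic rat PBK models used for reverse dosimetry of MCF-7 proliferation and YES concentration-response data. In vitro concentrations corrected for unbound fraction (RED in assay medium and rat serum; 10% FBS medium taken as half the 5% FBS fub), then converted to blood concentrations and dose levels. Literature uterotrophic data: absolute uterus weight increase, not body-weight normalised. BMR 50% over control; BMD50 with 95% BMDL50–BMDU50.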

[2] = type: in vitro ADME; details: bovine; for recovery: in vitro MCF-7 proliferation assay medium containing 5% FBS; for fraction unbound: in vitro proliferation assay medium with 5% FBS
[3] = Hepatic clearance by substrate depletion in rat liver S9; type: in vitro ADME; details: Sprague-Dawley, liver S9, pH 7.4
In short: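 Rat liver S9 (pooled, male or female Sprague-Dawley, 0.5 mg/ml) was incubated with 3 µM substrate (added from a 100-fold DMSO stock). Sampling ran 0–90 min against cofactor-free controls, with UPLC quantification. CLint came from the linear part of ln(Ccompound/Ccontrol) versus time. Triplicates, 3 independent studies.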

[4] = Generic PBK model evaluation: predicted versus reported Cmax in rat blood; details: oral administration, rats
In short: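 The generic PBK model predicted parent-compound blood concentration–time curves after single oral dosing in rats, using partition coefficients calculated from log Pow and hepatic clearance from rat liver S9. Doses matched those of the published in vivo kinetic studies. Predicted Cmax was compared with literature blood data, and the difference was expressed as a fold value.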

SMILES: CC/C(=C(/CC)c1ccc(O)cc1)c1ccc(O)cc1 [DES, Diethylstilbestrol]
- recovery [1]: 77%
- fraction unbound [1]: 0.48 ± 0.08
- Potency comparison from BMD50 values (Figure 8) (uterus weight response): most potent
- recovery [2]: 79%
- fraction unbound [2]: 0.74 ± 0.02

SMILES: CC(C)(c1ccc(O)cc1)c1ccc(O)cc1 [BPA, bisphenol A]
- Potency comparison from BMD50 values (Figure 8) (uterus weight response): least potent

SMILES: O=c1c(-c2ccc(O)cc2)coc2cc(O)cc(O)c12 [GEN, genistein]
- recovery [1]: 83%
- fraction unbound [1]: 0.07 ± 0.02
- recovery [2]: 88%
- fraction unbound [2]: 0.8 ± 0.04

SMILES: C[C@]12CC[C@@H]3c4ccc(O)cc4CC[C@H]3[C@@H]1CC[C@@H]2O [E2, 17β-estradiol]
- Potency comparison from BMD50 values (Figure 8) (uterus weight response): most potent

SMILES: COc1ccc(C(c2ccc(OC)cc2)C(Cl)(Cl)Cl)cc1 [MXC, methoxychlor]
- recovery [1]: 76%
- fraction unbound [1]: 0.27 ± 0.04
- microsomal CLint at 3 µM ([3]; female): 313 ± 5 µL/min/mg
- microsomal CLint at 3 µM ([3]; male): 448 ± 8 µL/min/mg
- recovery [2]: 77%
- fraction unbound [2]: 0.73 ± 0.29

SMILES: C#C[C@]1(O)CC[C@H]2[C@@H]3CCc4cc(O)ccc4[C@H]3CC[C@@]21C [EE2, 17α-ethinylestradiol]
- recovery [1]: 80%
- fraction unbound [1]: 0.46 ± 0.03
- Potency comparison from BMD50 values (Figure 8) (uterus weight response): most potent
- recovery [2]: 86%
- fraction unbound [2]: 0.72 ± 0.18

SMILES: O=c1oc2cc(O)ccc2c2oc3cc(O)ccc3c12 [COU, coumestrol]
- recovery [1]: 82%
- fraction unbound [1]: 0.35 ± 0.07
- Difference in Cmax between the model predictions and the in vivo kinetic data [4]: 2.2 fold
- recovery [2]: 79%
- fraction unbound [2]: 0.69 ± 0.034
